Assay results as given in ChEMBL document CHEMBL5042558, “Selective Macrocyclic Inhibitors of DYRK1A/B” (ACS Med Chem Lett, 2022).
pIC50: −log10 of the molar value. Calls of active or inactive are those of the source. The calls are words filed in the database; no cut-off is given here.

How the values were obtained:
HEK-293T = assay: Antiproliferative activity against human HEK293T cells assessed as reduction in cell viability at 10 uM measured after 72 hrs by Celltiter-Glo luminescent assay; assay type: toxicity, cell-based
CAL-27 [1] = assay: Induction of apoptosis in human CAL-27 cells assessed as decrease in FOXO3A phosphorylation at serine 253 residue at 5 uM after 24 hrs by Immunoblot analysis relative to control; assay type: functional; parameters: scale not given: the % may be the effect or the level left
CAL-27 [2] = assay: Induction of apoptosis in human CAL-27 cells assessed as BCL-xL level at 10 uM after 24 hrs by Immunoblot analysis relative to control; assay type: functional
CAL-27 [3] = assay: Induction of apoptosis in human CAL-27 cells assessed as decrease in FOXO3A phosphorylation at serine 253 residue at 1 uM after 24 hrs by Immunoblot analysis relative to control; assay type: functional; parameters: scale not given: the % may be the effect or the level left
FaDu = assay: Antiproliferative activity against human FaDu cells assessed as reduction in cell viability at 10 uM measured after 72 hrs by Celltiter-Glo luminescent assay; assay type: functional
CAL-27 [4] = assay: Induction of apoptosis in human CAL-27 cells assessed as PARP level at 1 uM after 24 hrs by Immunoblot analysis relative to control; assay type: functional
CAL-27 [5] = assay: Induction of apoptosis in human CAL-27 cells assessed as BCL-xL level at 1 uM after 24 hrs by Immunoblot analysis relative to control; assay type: functional
[6] = biological target: Serine/threonine-protein kinase ATR (Homo sapiens) (UniProt Q13535); assay: Inhibition of ATR (unknown origin) in human CAL-27 cells measured after 6 hrs by select screen kinase assay; assay type: cell-based
CAL-27 [7] = assay: Induction of apoptosis in human CAL-27 cells assessed as decrease in FOXO3A phosphorylation at serine 253 residue at 0.5 uM after 24 hrs by Immunoblot analysis relative to control; assay type: functional; parameters: scale not given: the % may be the effect or the level left
CAL-27 [8] = assay: Induction of apoptosis in human CAL-27 cells assessed as decrease in FOXO3A phosphorylation at serine 253 residue at 10 uM after 24 hrs by Immunoblot analysis relative to control; assay type: functional; parameters: scale not given: the % may be the effect or the level left
CAL-27 [9] = assay: Induction of apoptosis in human CAL-27 cells assessed as decrease in AKT phosphorylation at S473 residue at 0.5 uM after 24 hrs by Immunoblot analysis relative to control; assay type: functional; parameters: scale not given: the % may be the effect or the level left
CAL-27 [10] = assay: Induction of apoptosis in human CAL-27 cells assessed as increase in cleaved-PARP level at 1 uM after 24 hrs by Immunoblot analysis relative to control; assay type: functional
CAL-27 [11] = assay: Induction of apoptosis in human CAL-27 cells assessed as decrease in AKT phosphorylation at S473 residue at 10 uM after 24 hrs by Immunoblot analysis relative to control; assay type: functional; parameters: scale not given: the % may be the effect or the level left
CAL-27 [12] = assay: Induction of apoptosis in human CAL-27 cells assessed as PARP level at 10 uM after 24 hrs by Immunoblot analysis relative to control; assay type: functional
CAL-27 [13] = assay: Antiproliferative activity against human CAL-27 cells assessed as reduction in cell viability at 10 uM measured after 72 hrs by Celltiter-Glo luminescent assay; assay type: functional
CAL-27 [14] = assay: Induction of apoptosis in human CAL-27 cells assessed as decrease in AKT phosphorylation at S473 residue at 1 uM after 24 hrs by Immunoblot analysis relative to control; assay type: functional; parameters: scale not given: the % may be the effect or the level left
CAL-27 [15] = assay: Induction of apoptosis in human CAL-27 cells assessed as decrease in AKT phosphorylation at S473 residue at 5 uM after 24 hrs by Immunoblot analysis relative to control; assay type: functional; parameters: scale not given: the % may be the effect or the level left
CAL-27 [16] = assay: Induction of apoptosis in human CAL-27 cells assessed as increase in cleaved-PARP level at 10 uM after 24 hrs by Immunoblot analysis relative to control; assay type: functional
[17] = biological target: Cyclin-dependent kinase 8 (Homo sapiens) (UniProt P49336); assay: Inhibition of CDK8 (unknown origin) in human CAL-27 cells measured after 6 hrs by select screen kinase assay; assay type: cell-based
Chain of Cyclin-dependent kinase 8 (Homo sapiens) (P49336 whole entry): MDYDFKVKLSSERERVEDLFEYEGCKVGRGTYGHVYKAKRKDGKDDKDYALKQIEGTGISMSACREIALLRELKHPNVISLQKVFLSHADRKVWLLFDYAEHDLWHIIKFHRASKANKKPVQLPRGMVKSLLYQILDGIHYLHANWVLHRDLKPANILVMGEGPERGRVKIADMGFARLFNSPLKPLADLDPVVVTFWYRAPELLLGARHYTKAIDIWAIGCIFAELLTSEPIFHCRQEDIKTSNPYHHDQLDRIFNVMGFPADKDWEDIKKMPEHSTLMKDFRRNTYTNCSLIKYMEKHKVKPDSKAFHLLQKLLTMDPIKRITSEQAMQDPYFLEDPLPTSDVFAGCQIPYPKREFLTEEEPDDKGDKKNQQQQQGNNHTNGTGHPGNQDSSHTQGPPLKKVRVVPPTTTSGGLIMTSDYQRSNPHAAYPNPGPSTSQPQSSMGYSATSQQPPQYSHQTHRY
In short: (§1)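 Cellular kinase profiling by KiNativ in CAL27 head and neck squamous carcinoma cells. Cells were treated with compound at 1 μM for 6 h, then kinase engagement was profiled across the kinome by KiNativ.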

[18] = biological target: Cyclin-dependent kinase 19 (Homo sapiens) (UniProt Q9BWU1); assay: Inhibition of […] (unknown origin) in human CAL-27 cells measured after 6 hrs by select screen kinase assay; assay type: cell-based; in short: as §1
[19] = biological target: T1, Dual specificity tyrosine-phosphorylation-regulated kinase 1B (Homo sapiens, UniProt Q9Y463); assay: Inhibition of DYRK1B (unknown origin) measured after 6 hrs in presence of ATP by Z'-LYTE assay
T1 sequence (Q9Y463 whole entry): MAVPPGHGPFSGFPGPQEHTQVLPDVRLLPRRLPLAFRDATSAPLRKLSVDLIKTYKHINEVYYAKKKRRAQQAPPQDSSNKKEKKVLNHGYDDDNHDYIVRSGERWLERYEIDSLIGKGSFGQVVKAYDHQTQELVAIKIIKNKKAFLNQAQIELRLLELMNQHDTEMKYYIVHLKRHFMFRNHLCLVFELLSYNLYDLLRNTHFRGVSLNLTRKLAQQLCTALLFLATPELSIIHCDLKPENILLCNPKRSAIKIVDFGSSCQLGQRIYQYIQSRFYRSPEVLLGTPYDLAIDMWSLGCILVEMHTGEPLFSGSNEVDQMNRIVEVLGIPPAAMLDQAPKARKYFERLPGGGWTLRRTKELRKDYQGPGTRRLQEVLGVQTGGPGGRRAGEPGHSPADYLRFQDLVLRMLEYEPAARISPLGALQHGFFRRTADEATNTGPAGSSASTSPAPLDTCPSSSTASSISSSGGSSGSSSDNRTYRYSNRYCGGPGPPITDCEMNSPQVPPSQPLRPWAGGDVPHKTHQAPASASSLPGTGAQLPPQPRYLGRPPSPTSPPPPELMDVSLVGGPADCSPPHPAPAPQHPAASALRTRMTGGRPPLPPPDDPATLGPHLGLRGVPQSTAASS

[20] = biological target: T1, Dual specificity tyrosine-phosphorylation-regulated kinase 1B; assay: Inhibition of DYRK1B (unknown origin) at 1 uM by kinomescan method
[21] = biological target: Ribosomal protein S6 kinase alpha-6 (Homo sapiens, UniProt Q9UK32); assay: Inhibition of RSK4 (unknown origin) at 1 uM by kinome scan method
[22] = AUC (0-infinity) in C57BL/6 mouse at 10 mg/kg, po measured upto 8 hrs by LC-MS/MS analysis; assay type: ADME, organism-based; parameters: route oral, dose 10 mg/kg, time <=8; details: C57BL/6, mouse, in vivo
[23] = biological target: T2, Ribosomal protein S6 kinase alpha-3 (Homo sapiens, UniProt P51812); assay: Inhibition of RSK2 (unknown origin) at 1 uM by kinome scan method
T2 sequence (P51812 whole entry): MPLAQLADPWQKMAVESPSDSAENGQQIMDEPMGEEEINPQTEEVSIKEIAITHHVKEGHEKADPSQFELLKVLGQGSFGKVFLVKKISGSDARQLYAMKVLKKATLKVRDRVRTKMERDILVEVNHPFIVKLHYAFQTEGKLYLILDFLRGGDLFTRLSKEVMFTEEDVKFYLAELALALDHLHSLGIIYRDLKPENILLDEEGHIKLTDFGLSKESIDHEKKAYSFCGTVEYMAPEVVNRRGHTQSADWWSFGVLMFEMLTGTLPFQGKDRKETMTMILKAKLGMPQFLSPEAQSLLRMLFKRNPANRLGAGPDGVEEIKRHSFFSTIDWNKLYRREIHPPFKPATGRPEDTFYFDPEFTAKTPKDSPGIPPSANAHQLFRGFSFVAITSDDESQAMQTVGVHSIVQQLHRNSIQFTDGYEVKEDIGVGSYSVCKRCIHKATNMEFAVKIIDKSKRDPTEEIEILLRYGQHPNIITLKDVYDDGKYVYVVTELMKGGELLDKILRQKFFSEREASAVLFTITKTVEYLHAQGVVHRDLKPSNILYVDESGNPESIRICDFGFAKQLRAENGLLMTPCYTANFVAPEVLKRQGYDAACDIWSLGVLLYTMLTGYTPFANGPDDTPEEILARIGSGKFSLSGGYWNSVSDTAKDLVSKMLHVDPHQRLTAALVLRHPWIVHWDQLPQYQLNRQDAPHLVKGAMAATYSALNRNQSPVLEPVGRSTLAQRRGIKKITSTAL

[24] = biological target: Mitogen-activated protein kinase kinase kinase 19 (Homo sapiens, UniProt Q56UN5); assay: Inhibition of YSK4 (unknown origin) at 1 uM by kinome scan method
Chain of Mitogen-activated protein kinase kinase kinase 19 (Q56UN5 whole entry): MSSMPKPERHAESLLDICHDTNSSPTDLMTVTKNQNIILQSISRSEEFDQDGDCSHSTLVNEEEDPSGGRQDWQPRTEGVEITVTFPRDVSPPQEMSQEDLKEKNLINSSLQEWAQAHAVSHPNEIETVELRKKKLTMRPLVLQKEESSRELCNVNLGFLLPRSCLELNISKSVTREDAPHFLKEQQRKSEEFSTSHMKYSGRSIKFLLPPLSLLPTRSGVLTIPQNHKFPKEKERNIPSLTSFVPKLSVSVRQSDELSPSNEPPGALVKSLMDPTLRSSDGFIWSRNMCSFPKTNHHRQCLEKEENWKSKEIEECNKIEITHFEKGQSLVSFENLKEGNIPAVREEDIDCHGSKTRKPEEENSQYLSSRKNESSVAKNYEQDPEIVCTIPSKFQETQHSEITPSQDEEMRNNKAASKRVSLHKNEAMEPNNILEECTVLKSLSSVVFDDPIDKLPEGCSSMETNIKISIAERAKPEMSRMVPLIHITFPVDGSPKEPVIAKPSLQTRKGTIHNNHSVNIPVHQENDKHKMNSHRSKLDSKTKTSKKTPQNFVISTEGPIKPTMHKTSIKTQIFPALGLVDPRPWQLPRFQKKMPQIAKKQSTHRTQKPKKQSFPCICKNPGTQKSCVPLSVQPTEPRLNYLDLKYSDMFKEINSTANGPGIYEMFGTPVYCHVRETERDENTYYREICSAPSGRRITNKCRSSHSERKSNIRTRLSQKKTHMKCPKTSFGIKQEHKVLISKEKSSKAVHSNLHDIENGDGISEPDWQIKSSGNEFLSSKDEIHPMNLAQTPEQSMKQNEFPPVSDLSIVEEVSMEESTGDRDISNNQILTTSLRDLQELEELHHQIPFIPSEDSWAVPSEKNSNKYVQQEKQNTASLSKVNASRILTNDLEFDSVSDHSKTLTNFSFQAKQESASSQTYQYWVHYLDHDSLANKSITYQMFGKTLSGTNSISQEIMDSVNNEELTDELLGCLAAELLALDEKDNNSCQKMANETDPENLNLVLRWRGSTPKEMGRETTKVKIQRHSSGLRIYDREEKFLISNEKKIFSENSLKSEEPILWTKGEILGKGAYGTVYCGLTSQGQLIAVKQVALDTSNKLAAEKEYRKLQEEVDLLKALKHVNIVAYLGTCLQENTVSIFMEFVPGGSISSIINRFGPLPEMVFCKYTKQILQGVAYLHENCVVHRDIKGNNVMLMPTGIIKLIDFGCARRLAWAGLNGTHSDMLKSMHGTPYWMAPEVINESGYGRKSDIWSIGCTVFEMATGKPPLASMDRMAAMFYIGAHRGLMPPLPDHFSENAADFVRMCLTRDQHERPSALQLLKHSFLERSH

[25] = Half life in C57BL/6 mouse at 2 mg/kg, iv measured upto 8 hrs by LC-MS/MS analysis; assay type: ADME, organism-based; details: in vivo
[26] = biological target: Serine/threonine-protein kinase Sgk1 (Homo sapiens, UniProt O00141); assay: Inhibition of SGK (unknown origin) at 1 uM by kinome scan method
[27] = Clearance in C57BL/6 mouse at 10 mg/kg, po measured upto 8 hrs by LC-MS/MS analysis; assay type: ADME, organism-based; details: in vivo
Focal adhesion kinase 1 [28] = biological target: T3, Focal adhesion kinase 1 (Homo sapiens, UniProt Q05397); assay: Inhibition of FAK (unknown origin) in human CAL-27 cells measured after 6 hrs by select screen kinase assay; assay type: cell-based
T3 sequence (Q05397 whole entry): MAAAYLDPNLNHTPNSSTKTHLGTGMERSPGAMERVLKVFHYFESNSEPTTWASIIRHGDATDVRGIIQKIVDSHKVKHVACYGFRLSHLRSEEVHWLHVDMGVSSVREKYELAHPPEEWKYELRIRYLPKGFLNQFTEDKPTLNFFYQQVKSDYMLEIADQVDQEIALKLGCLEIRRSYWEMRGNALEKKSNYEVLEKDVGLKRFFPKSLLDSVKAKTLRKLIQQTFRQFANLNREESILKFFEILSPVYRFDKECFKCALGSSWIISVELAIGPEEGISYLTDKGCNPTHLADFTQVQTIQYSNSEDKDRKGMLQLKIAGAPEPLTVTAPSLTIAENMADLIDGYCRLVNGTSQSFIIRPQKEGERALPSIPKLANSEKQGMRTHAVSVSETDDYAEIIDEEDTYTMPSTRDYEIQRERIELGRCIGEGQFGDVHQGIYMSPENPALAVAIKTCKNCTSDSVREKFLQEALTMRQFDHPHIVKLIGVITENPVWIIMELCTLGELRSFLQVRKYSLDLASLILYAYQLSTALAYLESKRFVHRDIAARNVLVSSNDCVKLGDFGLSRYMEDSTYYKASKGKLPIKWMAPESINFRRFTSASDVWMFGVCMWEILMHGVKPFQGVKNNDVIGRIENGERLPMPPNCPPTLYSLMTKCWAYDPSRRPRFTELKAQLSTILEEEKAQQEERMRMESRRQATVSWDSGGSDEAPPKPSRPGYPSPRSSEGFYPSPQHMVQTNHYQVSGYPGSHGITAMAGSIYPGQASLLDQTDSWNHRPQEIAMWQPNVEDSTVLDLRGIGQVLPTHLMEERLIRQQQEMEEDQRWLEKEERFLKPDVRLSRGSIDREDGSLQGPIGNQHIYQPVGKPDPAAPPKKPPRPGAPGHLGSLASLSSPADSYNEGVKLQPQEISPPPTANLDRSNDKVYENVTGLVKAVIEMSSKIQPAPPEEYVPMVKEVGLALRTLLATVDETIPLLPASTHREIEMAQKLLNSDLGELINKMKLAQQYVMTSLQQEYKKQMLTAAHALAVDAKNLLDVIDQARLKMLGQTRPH

[29] = biological target: T2, Ribosomal protein S6 kinase alpha-3; assay: Inhibition of RSK2 (unknown origin) in human CAL-27 cells measured after 6 hrs by select screen kinase assay; assay type: cell-based
[30] = Cmax in C57BL/6 mouse at 2 mg/kg, iv measured upto 8 hrs by LC-MS/MS analysis; assay type: ADME, organism-based; parameters: route intravenous, dose 2 mg/kg, time <=8; details: in vivo
[31] = biological target: Dual specificity mitogen-activated protein kinase kinase 4 (Homo sapiens, UniProt P45985); assay: Inhibition of MEK4 (unknown origin) at 1 uM by kinome scan method
Chain of Dual specificity mitogen-activated protein kinase kinase 4 (P45985 whole entry): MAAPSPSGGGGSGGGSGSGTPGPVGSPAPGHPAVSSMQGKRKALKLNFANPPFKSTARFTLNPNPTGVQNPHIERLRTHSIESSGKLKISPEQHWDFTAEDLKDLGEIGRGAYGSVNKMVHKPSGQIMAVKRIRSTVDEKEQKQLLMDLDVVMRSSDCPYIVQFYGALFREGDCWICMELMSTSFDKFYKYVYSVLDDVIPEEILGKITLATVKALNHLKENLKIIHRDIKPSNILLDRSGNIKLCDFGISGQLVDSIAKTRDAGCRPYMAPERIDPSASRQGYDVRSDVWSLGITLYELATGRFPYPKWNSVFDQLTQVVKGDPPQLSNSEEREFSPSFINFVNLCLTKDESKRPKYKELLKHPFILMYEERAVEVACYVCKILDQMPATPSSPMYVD

[32] = Clearance in C57BL/6 mouse at 2 mg/kg, iv measured upto 8 hrs by LC-MS/MS analysis; assay type: ADME, organism-based; details: in vivo
Focal adhesion kinase 1 [33] = biological target: T3, Focal adhesion kinase 1; assay: Inhibition of FAK (unknown origin) at 1 uM by kinome scan method
[34] = biological target: Mitogen-activated protein kinase 8 (Homo sapiens, UniProt P45983); assay: Inhibition of JNK1 (unknown origin) in human CAL-27 cells measured after 6 hrs by select screen kinase assay; assay type: cell-based
[35] = Half life in C57BL/6 mouse at 10 mg/kg, po measured upto 8 hrs by LC-MS/MS analysis; assay type: ADME, organism-based; details: in vivo
[36] = biological target: Ribosomal protein S6 kinase alpha-2 (Homo sapiens, UniProt Q15349); assay: Inhibition of RSK3 (unknown origin) in human CAL-27 cells measured after 6 hrs by select screen kinase assay; assay type: cell-based
[37] = biological target: Mitogen-activated protein kinase 9 (Homo sapiens, UniProt P45984); assay: Inhibition of JNK2 (unknown origin) in human CAL-27 cells measured after 6 hrs by select screen kinase assay; assay type: cell-based
Misshapen-like kinase 1 = Misshapen-like kinase 1 (Homo sapiens, UniProt Q8N4C8); assay: Inhibition of MINK1 (unknown origin) at 1 uM by kinome scan method
[38] = biological target: Ribosomal protein S6 kinase alpha-1 (Homo sapiens, UniProt Q15418); assay: Inhibition of RSK1 (unknown origin) in human CAL-27 cells measured after 6 hrs by select screen kinase assay; assay type: cell-based
[39] = AUC (0-infinity) in C57BL/6 mouse at 2 mg/kg, iv measured upto 8 hrs by LC-MS/MS analysis; assay type: ADME, organism-based; parameters: route intravenous, dose 2 mg/kg, time <=8; details: in vivo
[40] = biological target: Mitogen-activated protein kinase 10 (Homo sapiens, UniProt P53779); assay: Inhibition of JNK3 (unknown origin) in human CAL-27 cells measured after 6 hrs by select screen kinase assay; assay type: cell-based
Chain of Mitogen-activated protein kinase 10 (P53779 whole entry): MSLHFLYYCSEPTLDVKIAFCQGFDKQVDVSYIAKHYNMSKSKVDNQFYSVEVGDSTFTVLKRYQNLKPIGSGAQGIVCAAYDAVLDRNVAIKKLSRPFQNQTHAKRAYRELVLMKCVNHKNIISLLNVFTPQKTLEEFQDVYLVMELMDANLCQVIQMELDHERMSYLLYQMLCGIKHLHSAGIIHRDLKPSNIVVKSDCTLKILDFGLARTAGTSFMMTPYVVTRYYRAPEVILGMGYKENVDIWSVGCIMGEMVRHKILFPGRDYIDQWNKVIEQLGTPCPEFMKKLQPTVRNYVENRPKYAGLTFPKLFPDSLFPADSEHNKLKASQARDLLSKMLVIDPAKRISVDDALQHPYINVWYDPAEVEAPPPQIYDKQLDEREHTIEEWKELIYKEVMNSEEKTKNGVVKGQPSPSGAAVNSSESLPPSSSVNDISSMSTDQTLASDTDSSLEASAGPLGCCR

[41] = Cmax in C57BL/6 mouse at 10 mg/kg, po measured upto 8 hrs by LC-MS/MS analysis; assay type: ADME, organism-based; parameters: route oral, dose 10 mg/kg, time <=8; details: in vivo
[42] = Oral bioavailability in C57BL/6 mouse at 10 mg/kg measured upto 8 hrs by LC-MS/MS analysis; assay type: ADME, organism-based; details: C57BL/6, mouse, in vivo

In the case of `O=C(O)c1ccc2c(c1)nc(Nc1cccc(Cl)c1)c1ccncc12` [SILMITASERTIB], the Activity (HEK-293T) was “Active”, the Activity (CAL-27 [1]) was 139% and the Activity (CAL-27 [2]) was 103%. The Activity (CAL-27 [3]) was 150%, the Activity (FaDu) was 75% and the Activity (CAL-27 [4]) was 127%. For the same molecule, the Activity (CAL-27 [5]) was 80%, the inhibition [6] was “Active” and the Activity (CAL-27 [7]) was 103%. The Activity (CAL-27 [8]) was 150%, the Activity (CAL-27 [9]) was 54% and the Activity (CAL-27 [10]) was 201%. The Activity (CAL-27 [11]) was 85%, the Activity (CAL-27 [12]) was 137% and the Activity (CAL-27 [13]) was 80%. The Activity (CAL-27 [14]) was 53%, the Activity (CAL-27 [15]) was 85% and the Activity (CAL-27 [16]) was 871%.
For `COc1ccc2c(c1)[nH]c1c(C)nccc12` [HARMINE], the Activity (HEK-293T) was “Active”, the Activity (CAL-27 [1]) was 110% and the Activity (CAL-27 [2]) was 93%. The Activity (CAL-27 [3]) was 107%, the Activity (FaDu) was “inactive” and the Activity (CAL-27 [4]) was 113%. The Activity (CAL-27 [5]) was 92%, the Activity (CAL-27 [7]) was 82% and the Activity (CAL-27 [8]) was 90%. The Activity (CAL-27 [9]) was 64%, the inhibition [17] was “Active” and the Activity (CAL-27 [10]) was 139%. For the same molecule, the Activity (CAL-27 [11]) was 143%, the Activity (CAL-27 [12]) was 141% and the inhibition [18] was “Active”. For the same molecule, the Activity (CAL-27 [14]) was 93%, the Activity (CAL-27 [15]) was 133% and the Activity (CAL-27 [16]) was 210%.
`CN1Cc2nn(C)cc2-c2cnc3[nH]cc(c3c2)-c2cnn(c2)CCCC1=O` gave a pIC50 [19] of 7.15 and a pIC50 [20] of 7.72.
For `CN1Cc2nn(C)c(C#N)c2-c2cnc3[nH]c(F)c(c3c2)-c2cn(nc2C(F)(F)F)CCCC1=O`, the Activity (HEK-293T) was “Non-Toxic”, the pIC50 [21] was 7.43 and the Activity (CAL-27 [1]) was 10%. For the same molecule, the Activity (CAL-27 [2]) was 58%, the AUC(0-inf) [22] was 5770 ng·h/mL and the Activity (CAL-27 [3]) was 49%. The Activity (FaDu) was 40%, the pIC50 [23] was 6.74 and the Activity (CAL-27 [4]) was 104%. It also gave an Activity (CAL-27 [5]) of 61%, a pIC50 [24] of 5.79 and a half-life [25] of 1.2 h. The pIC50 [26] was 6.16, the Activity (CAL-27 [7]) was 56% and the CL/F [27] was 29.3 mL/min/kg. The pIC50 (Focal adhesion kinase 1 [28]) was 7.05, the Activity (CAL-27 [8]) was 38% and the Activity (CAL-27 [9]) was 81%. The pIC50 [29] was 7.10, the Cmax [30] was 34.1 µM and the Activity (CAL-27 [10]) was 128%. The Activity (CAL-27 [11]) was 63%, the pIC50 [31] was 6.88 and the Activity (CAL-27 [12]) was 93%. It also gave a clearance [32] of 5.9 mL/min/kg, a pIC50 (Focal adhesion kinase 1 [33]) of 6.68 and a pIC50 [34] of 5.95. The half-life [35] was 2.4 h, the pIC50 [36] was 7.21 and the pIC50 [37] was 5.96. It also gave a pIC50 (Misshapen-like kinase 1) of 6.94, a pIC50 [38] of 7.09 and an Activity (CAL-27 [13]) of 45%. The AUC(0-inf) [39] was 8950 ng·h/mL, the pIC50 [40] was under 5.00 and the Activity (CAL-27 [14]) was 85%. It also gave a Cmax [41] of 6.4 µM, a bioavailability [42] of 12.3% and an Activity (CAL-27 [15]) of 74%. For the same molecule, the Activity (CAL-27 [16]) was 540%.
Work on `CN1Cc2nn(C)c(C#N)c2-c2cc3c(c[nH]c3nn2)-c2cn(nc2C(F)(F)F)CCCC1=O` yielded a pIC50 [19] of 5.52.
Molecule `CN1Cc2nn(C)cc2-c2cnc3[nH]cc(c3c2)-c2cnn(c2)CCCCC1=O` has a pIC50 [19] of 6.82.
